Screening results from PubChem.
tolC growth inh – E. coli tolC mutant growth inhibition; E. coli BW25113 tolC mutant growth, OD615; growth inhibition, % at 10 µM (by protocol); 65,000 tested, 2.2% active; AID 573;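 active = growth inhibition at or above a cutoff equal to the mean over every tested compound plus 3 SD, cut at about 60% in these data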;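 also: growth measured after 20 h incubation at 37 °C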
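Test system: tolC-deleted E. coli BW25113; medium: LB with kanamycin 50 µg/mL; compound: single-point testing at 10 µM; incubation: 20 h compound exposure of bacteria at 37 °C; signal: OD at 615 nm; evaluation: growth inhibition in percent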
PostGolgi yeast – growth inhibition of a yeast mutant, post-Golgi transport screen | inhibition, % at 10 µM | post-Golgi transport phenotypic cell assay | 98,000 tested, 0.9% active | AID 739;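 also: yeast cells grown in 1536-well plates; yeast grown about 18 h at 30C before absorbance read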
Pyk2 oligo antag – blocks oligomerization of human Pyk2 in cells. z-score (the deposit names both 25 µM and 10 µM). Q293 cells, Pyk2 FERM NanoBiT luminescence; hits give low values. 99,000 tested, 0.83% active. Q14289;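 active = Z-score of -3 or lower, scaled per plate to the spread of control and sample wells; inactive = z-score above -3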;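 also: negative z-score means lost luminescence so less FERM oligomerization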
PostGolgi ctrl – inhibits growth of the yeast control strain; AID 738; inhibition, % at 10 µM; 98,000 tested, 5% active; efflux-deficient yeast background strain, growth absorbance A615, 16 h
Calb biofilm kill – kills Candida albicans biofilms; C. albicans biofilm + clotrimazole, Alamar Blue; inhibition, % at 6 µM; 85,000 tested, 0.14% active;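 active = inhibition above 20%; inactive = inhibition below 20%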;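 also: preformed 24 hr biofilms exposed to compound for 48 hr; 0% = biofilm without compound and 100% = blank killed by clotrimazole plus chlorhexidine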
FAK blocker – FAK (human) kinase inhibition; biochemical FAK kinase activity assay; AID 727; inhibition, %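 (tested at 7 µM)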; Q05397; 97,000 tested, 0.84% active; in the data active = inhibition above about 19%;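 also: 0% = DMSO and 100% = reference compound high control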
Target sequence (Q05397 whole entry, looked up): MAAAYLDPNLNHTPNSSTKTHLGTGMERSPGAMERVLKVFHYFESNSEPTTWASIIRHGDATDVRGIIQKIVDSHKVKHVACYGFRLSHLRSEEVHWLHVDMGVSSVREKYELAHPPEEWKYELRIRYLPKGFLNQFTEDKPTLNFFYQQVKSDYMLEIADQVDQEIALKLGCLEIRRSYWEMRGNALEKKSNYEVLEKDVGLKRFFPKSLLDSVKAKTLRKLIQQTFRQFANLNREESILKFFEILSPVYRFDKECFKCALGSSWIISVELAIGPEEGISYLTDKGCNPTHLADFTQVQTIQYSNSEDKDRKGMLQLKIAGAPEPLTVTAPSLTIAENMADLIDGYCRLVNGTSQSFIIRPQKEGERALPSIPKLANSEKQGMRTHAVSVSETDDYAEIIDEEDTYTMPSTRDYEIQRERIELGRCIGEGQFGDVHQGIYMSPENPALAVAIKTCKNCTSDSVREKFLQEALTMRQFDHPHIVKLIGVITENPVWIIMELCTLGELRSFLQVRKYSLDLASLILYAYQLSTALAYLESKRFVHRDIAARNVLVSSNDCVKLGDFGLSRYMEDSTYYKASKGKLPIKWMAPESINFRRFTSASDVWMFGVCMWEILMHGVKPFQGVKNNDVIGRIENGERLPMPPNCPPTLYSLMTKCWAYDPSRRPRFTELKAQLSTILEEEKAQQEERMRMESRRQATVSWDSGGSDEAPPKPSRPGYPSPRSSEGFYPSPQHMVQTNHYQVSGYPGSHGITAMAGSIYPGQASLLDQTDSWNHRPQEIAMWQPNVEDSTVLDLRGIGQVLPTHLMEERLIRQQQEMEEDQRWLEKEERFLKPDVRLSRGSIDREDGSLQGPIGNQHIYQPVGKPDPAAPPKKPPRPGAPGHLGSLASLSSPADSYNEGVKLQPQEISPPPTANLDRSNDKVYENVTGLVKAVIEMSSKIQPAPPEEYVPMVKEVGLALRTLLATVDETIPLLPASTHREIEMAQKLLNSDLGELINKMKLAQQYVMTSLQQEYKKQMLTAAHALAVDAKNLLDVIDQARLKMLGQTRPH
FAK inh conf – confirmation of human focal adhesion kinase (FAK) inhibitors | shares compounds with FAK blocker | FAK kinase biochemical inhibition assay | inhibition, % at 7 µM | 750 tested, 28% active; in the data active = inhibition above about 19%
Active calls of the source: *; · = no result given. Most compounds without a hit are left out; they make up all but 6.9% or so of the library. Rule as the data show it, unless noted: active = inhibition above about 30%; inactive = the rest.

SMILES | tolC growth inh | PostGolgi yeast | Pyk2 oligo antag | PostGolgi ctrl | Calb biofilm kill | FAK blocker | FAK inh conf
CC(C)Oc1ccc(S(=O)(=O)N(C(C)C)C(C)C)cn1 | · | · | -0.92 | · | 7 | -3 | ·
C=CCOc1ccc(/C=C/C(C)=N\O)cc1 | 10 | 0 | -1.1 | 2 | 5 | 20* | 5
O=C1OCCC1Sc1ncnc2sc3c(c12)CCC3 (centres undefined) | 1 | -8 | 0.05 | 2 | 9 | 3 | ·
CC(C)(C)N1C(=O)Cc2c1nc(N)c1c(N)nc(N3CCCCC3CO)c(C#N)c21 (centres undefined) | 80* | 3 | -2.7 | -13 | -3 | 56* | 0
Cc1ccc2nc(NC(=O)C3CCCN(S(=O)(=O)c4cccnc4)C3)sc2c1 (centres undefined) | 19 | 4 | · | 4 | 3 | · | ·
O=C(NCCCN=C1NS(=O)(=O)c2ccccc21)c1ccncc1 | · | 22 | 0.1 | 1 | 0 | -1 | ·
CCOC(=O)c1cnc2ccc(C)cc2c1Nc1ccc(N2CCOCC2)cc1 | · | 11 | -3* | 16 | · | 51* | 22*
Cc1cc(NC(=O)Cc2cccs2)no1 | -11 | 7 | 1.1 | 4 | 5 | 40* | 28*
Cc1ccc(C2NC(=O)NC3=C2CCc2ccccc23)cc1 (centres undefined) | 33 | 16 | 0.23 | 7 | 6 | 19* | -2
Fc1ccc(COc2ccc(Cl)cc2/C=N/Nc2nc(N3CCCC3)nc(N3CCCC3)n2)cc1 | · | 10 | 0.91 | -1 | · | 1 | ·
COc1ccccc1OCc1nc(C#N)c(NCc2ccco2)o1 | 31 | 0 | 0.59 | 1 | 8 | -6 | ·
CCCNC(=O)NC(=O)CSc1ncc(C(F)(F)F)cc1Cl | -2 | 2 | -1.2 | 5 | 6 | 3 | ·
Cc1ccc2c(n1)sc1c(N)ncnc12 | 22 | 7 | 1.2 | 9 | 1 | 49* | 18
CC(=O)N(CN1C(=O)c2ccc([N+](=O)[O-])cc2C1=O)c1ccc(F)cc1 | · | 18 | 0.39 | 6 | · | 3 | ·
Cc1ccccc1Cn1c2ccccc2c2cn[nH]c(=O)c21 | 3 | 2 | -0.18 | 24 | · | 20* | 4
O=C(Nn1cnnc1)c1csc2ccccc12 | 9 | -14 | 0.46 | -7 | 7 | -1 | ·
Cc1nn(C)cc1C(C(=O)NC1CCCCC1)N(C(=O)Cc1cccs1)c1ccc(C(C)C)cc1 (centres undefined) | · | 7 | -0.7 | 4 | · | 3 | ·
O=C1C(c2ccnc3ccccc23)=C(O)c2ccccc21 | · | · | -0.94 | · | 1 | 31* | 27*
COc1cc(CCC(=O)N2CCN(S(=O)(=O)c3ccc(C)c(C)c3)CC2)cc(OC)c1OC | 5 | 17 | -0.41 | 0 | 2 | -1 | ·
O=C1C(Cl)=C(Nc2ccccc2O)C(=O)N1c1ccccc1 | 7 | -10 | -0.57 | 15 | 3 | -1 | ·
CC(=O)N(/N=C1\Sc2ccccc2C1=O)c1ccccc1C | · | 7 | -2.2 | 33* | 2 | 22* | 17
COc1ccccc1-c1cc(N)n[nH]1 | -3 | -9 | -0.03 | 6 | 4 | 25* | 2
Cc1sc2ncn(C(C)C(=O)OC3CCCCC3)c(=O)c2c1C (centres undefined) | · | 1 | -0.93 | 24 | · | 4 | ·
O=C1CCCC2=C1C(c1ccc(Cl)cc1)C1C(=O)c3ccccc3C1=N2 (centres undefined) | · | 10 | -2.9 | 43* | · | 23* | 6
COC(=O)c1cc(OC)c(OC)cc1NC(=O)c1cc(-c2ccccc2)nc2ccccc12 | · | 0 | -0.05 | 4 | · | 21* | 8
SMILES | tolC growth inh | PostGolgi yeast | Pyk2 oligo antag | PostGolgi ctrl | Calb biofilm kill | FAK blocker | FAK inh conf
Cc1ccc2[nH]c3c(NCc4ccco4)ncnc3c2c1 | 40 | 9 | 0.02 | 2 | 8 | 34* | 21*
COc1ccc2nc3oc(C(=O)NCc4cccs4)cc3cc2c1 | -20 | 10 | -0.01 | 2 | · | 32* | 10
CC1CC(C)CN(S(=O)(=O)c2ccc(C(=O)Nc3sccc3C(N)=O)cc2)C1 (centres undefined) | · | -2 | · | 26 | 6 | 2 | ·
O=c1c(-c2nc3ccccc3o2)c2oc3ccccc3n2c2ccccc12 | 98* | -3 | · | 21 | · | 24* | -1
COc1ccc(/C=N/NC(=O)CCCOc2ccc(Cl)cc2Cl)cc1[N+](=O)[O-] | · | 0 | -0.05 | 16 | · | 23* | 9
CCOc1cccc(CNc2ccc(O)cc2)c1OCc1ccc(Cl)cc1 | · | -14 | 0.48 | 9 | · | 30* | -1
O=C(COC(=O)[C@H](Cc1ccccc1)NC(=O)c1ccco1)NC(c1ccccc1)c1ccccc1 | · | 14 | 0.62 | 10 | · | 4 | ·
Cc1cc(C)c(S(=O)(=O)N2CCCCC2)c(C)c1N(C)S(=O)(=O)c1ccccc1 | · | 3 | -2 | 10 | · | 2 | ·
CCN(CC)S(=O)(=O)c1ccc2c(c1)nc(CCC(=O)Nc1cccc(C(F)(F)F)c1)n2CC | · | 0 | -0.57 | 19 | 4 | 1 | ·
CCCCc1cc(=O)oc2cc(C)c(CN3CCCC3)c(O)c12 | 10 | 17 | 0.57 | 20 | 3 | 21* | 1
COc1ccc(C(=O)NC(=S)N2CCC(C)CC2)cc1 | · | 3 | 0.31 | 5 | 6 | -1 | ·
COc1cccc(C2NC(CC(C)C)(C(=O)O)C3C(=O)N(Cc4ccccc4)C(=O)C23)c1O (centres undefined) | -26 | -19 | 0.3 | 1 | 5 | · | ·
CCCSc1nc2c(cnn2-c2ccc(C)cc2)c(=O)[nH]1 | -7 | 2 | · | -2 | 6 | 23* | 9
Cc1nn(-c2ccccc2)c(Cl)c1/C=N/Nc1ccc(S(=O)(=O)Nc2ccccc2C(=O)O)cc1[N+](=O)[O-] | · | 0 | -1.7 | 8 | 2 | 19* | 5
Cc1cc(C)n2nc(C(=O)Nc3ccc4c(c3)OCO4)nc2n1 | -4 | 4 | 1.6 | 3 | 1 | 93* | 3
CC1=C([N+](=O)[O-])C(c2ccccc2)C2=C(N1)c1ccccc1C2=O (centres undefined) | · | 5 | -1.4 | 7 | · | 25* | 15
Cc1nnc2ccc(N3CCN(c4ccccn4)CC3)nn12 | 3 | -1 | · | 8 | 15 | -2 | ·
O=C(CC1C(=O)NCCN1C(=S)Nc1ccccc1)Nc1ccc2c(c1)OCCO2 (centres undefined) | · | -1 | -1 | 4 | 9 | 23* | 1
O=c1[nH]c(CSc2nnc(-c3ccccc3)n2C2CCCCC2)nc2ccccc12 | · | 1 | -1.5 | 11 | · | 2 | ·
O=C1CC(N2CCC(O)(c3ccc(Cl)cc3)CC2)C(=O)N1 (centres undefined) | -15 | 6 | -1.1 | 2 | 6 | 1 | ·
Cc1ccsc1C=Nc1ccc(O)cc1 | -2 | 2 | -1.7 | 3 | 11 | 50* | 1
O=c1oc(-c2ccc(Br)o2)nc2ccccc12 | · | 7 | -1.4 | 7 | 3 | 35* | 37*
O=C(CN(C1CC1)S(=O)(=O)c1ccc(S(=O)(=O)N2CCCCCC2)cc1)Nc1ccccc1 | -7 | 2 | 0.49 | -1 | 2 | 0 | ·
Cc1cc(C)nc(SCC(=O)N/N=C/c2cccn2-c2cccc(C(F)(F)F)c2)n1 | · | 2 | 0.31 | 8 | 4 | -2 | ·
N#Cc1c(N2CCCC2)nc(N)c2c(N)nc(N3CCCC3)cc12 | 0 | 1 | -0.41 | 19 | · | · | ·
c1coc(-c2nnc3sc(-c4cccs4)nn23)c1 | 16 | 7 | 0.38 | 27 | 5 | 2 | ·
CCOc1ccc(C(=O)Nc2c3c(nn2-c2ccc(C)cc2)CS(=O)C3)cc1OCC (centres undefined) | 7 | -6 | · | 7 | 5 | 1 | ·
CCC(OC(=O)C(NC(=O)c1ccccc1)c1ccccc1)C(=O)Nc1cc(C)on1 (centres undefined) | 2 | 42* | -0.62 | -6 | 2 | -5 | ·
